Activity calls are given as the source filed them. The rule behind the calls is not given here. Numbered stars: 1 amine (or outer) side, 2 acyl side, 3 side chain; on linkers, the order of the positions; unused ones are H or OH. Square brackets hold non-standard residues; d marks the D form. Peptide text beside a SMILES is read from it. dβ3hAhp = CCCCC[C@H](CC(=O)[*:2])N[*:1]; d(aIle) = CC[C@H](C)[C@@H](N)C(=O)O; Hyp = O=C(O)[C@@H]1C[C@@H](O)CN1; X1 = C/C=C(/N[*:1])C(=O)[*:2]; hSer = N[C@@H](CCO)C(=O)O
Tests used:
SH-SY5Y [1] = assay: Cytotoxicity against human SH-SY5Y cells assessed as reduction in cell viability measured after 24 hrs by MTT assay; type: cell-based
In short: (§1)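 SH-SY5Y cells (ATCC CRL2266) in DMEM/F-12 with 10% FBS, 1% glutamax and penicillin/streptomycin, 37 °C, 5% CO2. Compounds were added to the medium (0.01, 0.05, 0.1 and 1 µM listed) for 24 or 6 h. Cells were then given 500 µg/mL MTT for 1 h and solubilized in 5% SDS, with A595 read. Saponin death-control absorbance was subtracted. IC50 reported with 95% CI and R².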

SH-SY5Y [2] = assay: Cytotoxicity against human SH-SY5Y cells assessed as reduction in cell viability measured after 6 hrs by MTT assay; type: cell-based; details: for Cytotoxicity call (toxic / non-toxic): sh-sy5y; for IC50: Homo sapiens, SH-SY5Y, 6 h; in short: as §1
SH-SY5Y [3] = assay: Cytotoxicity against human SH-SY5Y cells assessed as reduction in cell viability measured after 24 hrs by LDH release assay; type: cell-based
In short: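 SH-SY5Y cells in DMEM/F-12 with 10% FBS at 37 °C, 5% CO2, exposed to compounds in the medium for 24 h. LDH release was measured with a commercial LDH-cytotoxicity kit per its protocol as the viability indicator. IC50 reported with 95% CI and R².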

SH-SY5Y [4] = assay: Effect on cell viability in human SH-SY5Y cells up to 10 uM after 6 hrs by MTT assay; type: cell-based
SH-SY5Y [5] = assay: Inhibition of reactive oxygen species production in human SH-SY5Y cells up to 10 uM measured after 6 hrs by DCFH-DA dye based fluorescence assay relative to control; type: cell-based; design: scale not given: the % may be the effect or the level left
In short: (§2)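 SH-SY5Y cells were exposed to compounds (6 h; 1 h also run), washed in saline, and loaded with 20 µM DCF-DA for 30 min at 37 °C. They were then held 30 min at room temperature for de-esterification. DCF fluorescence was read at 475 nm excitation and 525 nm emission, expressed as % of diluent-treated controls, with four independent experiments in triplicate.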

SH-SY5Y [6] = assay: Effect on cell viability in human SH-SY5Y cells up to 10 uM after 1 hr by MTT assay; type: cell-based
SH-SY5Y [7] = assay: Inhibition of reactive oxygen species production in human SH-SY5Y cells up to 10 uM measured after 1 hr by DCFH-DA dye based fluorescence assay; type: cell-based; in short: as §2
SH-SY5Y [8] = assay: Induction of autophagy in human SH-SY5Y cells assessed as LC3-2/LC3-1 ratio at 10 uM measured after 6 hrs by Western blot analysis (reference value: 2.6 +/- 0.3); type: functional
SH-SY5Y [9] = assay: Induction of autophagy in human SH-SY5Y cells assessed as phosphorylated mTOR level at 10 uM measured after 6 hrs by Western blot analysis (reference value: 100%); type: functional
In short: (§3)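 SH-SY5Y cells were treated with 10 µM for 6 h and lysed in ice-cold hypotonic Tris buffer (pH 7.4) with 1% Triton X-100 and inhibitors. The cytosolic fraction was taken at 3000 rpm; membrane fraction came via nuclear extraction buffer. 20 µg protein was run on 10% SDS-PAGE with chemiluminescent detection. Read-outs were LC3II/LC3I ratio or % of untreated (p-mTOR, p62); three experiments in triplicate, blots run in duplicate.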

SH-SY5Y [10] = assay: Induction of autophagy in human SH-SY5Y cells assessed as increase in cytoplasmic p62 levels at 10 uM measured after 6 hrs by Western blot analysis; type: functional, cell-based; in short: as §3
SH-SY5Y [11] = assay: Induction of autophagy in human SH-SY5Y cells assessed as decrease in cytoplasmic p62 levels at 10 uM measured after 6 hrs by Western blot analysis; type: functional; details: in the assay text read “membrane” for “cytoplasmic”; in short: as §3
SH-SY5Y [12] = assay: Cytotoxicity against human SH-SY5Y cells assessed as decrease in cell viability at 10 uM measured after 6 to 24 hrs by MTT assay relative to control; type: cell-based
SH-SY5Y [13] = assay: Effect on mitochondrial membrane potential in human SH-SY5Y cells up to 10 uM measured after 6 hrs by TMRM assay
SH-SY5Y [14] = assay: Induction of apoptosis in human SH-SY5Y cells assessed as decrease in viable cells at 10 uM measured after 6 hrs by Annexin V-FITC/propidium iodide staining based flow cytometry; type: cell-based
In short: (§4)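 SH-SY5Y cells (1×10^6 per well) were treated with 10 µM for 6 h, washed in PBS, and stained with annexin V-FITC/propidium iodide in binding buffer for 15 min. Imaging flow cytometry counted 10000 events. Viable, apoptotic and necrotic populations are given as % of untreated cells, mean ± SEM of three independent experiments in triplicate.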

SH-SY5Y [15] = assay: Induction of apoptosis in human SH-SY5Y cells assessed as increase in apoptotic cells at 10 uM measured after 6 hrs by Annexin V-FITC/propidium iodide staining based flow cytometry; type: cell-based; in short: as §4
SH-SY5Y [16] = assay: Induction of apoptosis in human SH-SY5Y cells assessed as increase in necrotic cells at 10 uM measured after 6 hrs by Annexin V-FITC/propidium iodide staining based flow cytometry; type: cell-based; in short: as §4
SH-SY5Y [17] = assay: Induction of autophagy in human SH-SY5Y cells assessed as increase in LC3-2/LC3-1 ratio at 10 uM measured after 6 hrs by Western blot analysis; type: functional, cell-based; in short: as §3
[18] = Homo sapiens, SH-SY5Y, 24 h, read-out: IC50

| Compound | IC50 (SH-SY5Y [1]; sh-sy5y) | Cytotoxicity call (toxic / non-toxic) (SH-SY5Y [2]) | IC50 (SH-SY5Y [3]; sh-sy5y) | Activity (SH-SY5Y [4]) | Activity (SH-SY5Y [5]) | Activity (SH-SY5Y [6]) | Activity (SH-SY5Y [7]) | Ratio (SH-SY5Y [8]) | Activity (SH-SY5Y [9]) [%] | Activity (SH-SY5Y [10]) | Activity (SH-SY5Y [11]) | Activity (SH-SY5Y [12]) [%] | Activity (SH-SY5Y [13]) | IC50 (SH-SY5Y [1]; [18]) [µM] | IC50 (SH-SY5Y [2]) [µM] | IC50 (SH-SY5Y [3]; [18]) [µM] | Activity (SH-SY5Y [14]) | Activity (SH-SY5Y [15]) | Activity (SH-SY5Y [16]) | Activity (SH-SY5Y [17]) |
| --- | --- | --- | --- | --- | --- | --- | --- | --- | --- | --- | --- | --- | --- | --- | --- | --- | --- | --- | --- | --- |
| C/C=C(/NC(=O)[C@H](CCO)NC(=O)C[C@H](N)CCCCC)C(=O)N1C[C@H](O)C[C@H]1C(=O)N[C@@H](CCO)C(=O)N[C@H](Cc1ccccc1)C(=O)N[C@H](CC(C)C)C(=O)N[C@H](C(=O)N[C@@H](C(=O)N[C@@H](CC(C)C)C(=O)O)[C@@H](C)CC)[C@@H](C)CC | Toxic | Toxic | Non-Toxic | Non-Toxic | 40% | Non-Toxic | Toxic | 6.7 | 70.3 | Active | Active | 50 | Toxic | – | – | – | – | – | – | – |
| C/C=C1/NC(=O)[C@H](CCO)NC(=O)C[C@@H](CCCCC)NC(=O)CNC(=O)[C@H](CC(C)C)NC(=O)[C@@H](C(C)C)NC(=O)[C@H]([C@@H](C)CC)NC(=O)[C@@H](CC(C)C)NC(=O)[C@@H](Cc2ccccc2)NC(=O)[C@H](CCO)NC(=O)[C@@H]2C[C@@H](O)CN2C1=O | – | – | – | – | Toxic | Non-Toxic | Toxic | 6.4 | 70.7 | Active | Active | – | Toxic | 5.6 | 3.7 | 12.4 | Toxic | Non-Toxic | Non-Toxic | – |
| C/C=C(/NC(=O)[C@H](CCO)NC(=O)C[C@H](N)CCCCC)C(=O)N1C[C@H](O)C[C@H]1C(=O)N[C@@H](CCO)C(=O)N[C@H](Cc1ccccc1)C(=O)N[C@H](CC(C)C)C(=O)N[C@H](C(=O)N[C@@H](C(=O)O)[C@@H](C)CC)[C@@H](C)CC | Non-Toxic | Non-Toxic | Non-Toxic | – | – | – | – | – | – | – | – | – | – | – | – | – | – | – | – | – |
| C/C=C1/NC(=O)[C@H](CCO)NC(=O)C[C@@H](CCCCC)NC(=O)CNC(=O)[C@H](CC(C)C)NC(=O)[C@@H]([C@@H](C)CC)NC(=O)[C@H]([C@@H](C)CC)NC(=O)[C@@H](CC(C)C)NC(=O)[C@@H](Cc2ccccc2)NC(=O)[C@H](CCO)NC(=O)[C@@H]2C[C@@H](O)CN2C1=O [LAXAPHYCIN A] (cyclo(G[dβ3hAhp][hSer][X1][Hyp][hSer][dF][dL]I[d(aIle)]L)) | Non-Toxic | Non-Toxic | Non-Toxic | – | – | – | – | – | – | – | – | – | – | – | – | – | – | – | – | – |
| C/C=C1/NC(=O)[C@H](CCO)NC(=O)C[C@@H](CCCCC)NC(=O)CNC(=O)[C@H](CC(C)C)NC(=O)[C@@H]([C@@H](C)CC)NC(=O)[C@H](C(C)C)NC(=O)[C@@H](CC(C)C)NC(=O)[C@@H](Cc2ccccc2)NC(=O)[C@H](CCO)NC(=O)[C@@H]2C[C@@H](O)CN2C1=O | – | – | – | – | – | – | – | – | 73.1 | Active | 15.8% | – | Toxic | 0.6 | 1.3 | 3.6 | Toxic | Non-Toxic | Non-Toxic | Active |
